# Test results published in PubChem BioAssay.
# A number with no mark means an inactive call. Results filed as inconclusive are left out. Active and inactive are the calls of the source.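 The calls were made as follows, unless noted: active = RAM network inhibition above 8.4% in each of two replicates, 3 SD over the compound average; inconclusive = above 8.4% inhibition in only one replicate; inactive = 8.4% inhibition or less in each replicate.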
# Key:
# [1] = S. cerevisiae growth inhibition in permissive medium (OD615), pilot counter-assay for S. cerevisiae lifespan shortening project, permissive growth control (AID 705;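 active = growth inhibition above 25% in both replicates, a cutoff set 3 SD above the mean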); conditions: OD615, 24 h, at 10 µM, stronger effect = higher value
# How it was run: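 Timing: 24 h exposure, 30 °C / Material: Saccharomyces cerevisiae strain carrying genetically modified DeaD replicative-lifespan system / Signal: OD at 615 nm / Compound: 10 µM single dose, 0.25% DMSO / Medium: SC raffinose/galactose permissive medium / Evaluation: reduction in yeast growth (OD615)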
# [2] = S. cerevisiae growth inhibition in restrictive medium, OD615, pilot screen, restrictive growth control, yeast lifespan reduction project (AID 706;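 active = growth inhibition above a set limit, 3 SD over mean compound inhibition, in both replicates, cut at about 43% in these data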;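 also: modified DeaD lifespan yeast strain shifted to restrictive glucose medium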); conditions: OD615, 48 h, at 10 µM, stronger effect = higher value
# How it was run: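 System: Engineered S. cerevisiae DeaD strain | Detection: OD615 | Buffer or medium: CSMM-D glucose medium | Doses: 10 µM compound, 0.25% DMSO | Timing: 4 h pre-growth plus 48 h compound exposure, 30 °C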
# [3] = doxorubicin toxicity protection in MRP-1 cells – H69AR cells, CellTiter-Glo, duplicate, MRP-1 activator project, pilot screen (AID 807;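 active = viability increase at or above a cutoff of the median across tested compounds plus 3 SD, cut at about 8.5% in these data, passing the limit was not always enough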;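 also: compound pretreatment 18-22 h then 72 h combined with doxorubicin; 0% = doxorubicin alone and 100% = vehicle without doxorubicin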); conditions: H69AR viability with doxorubicin, CellTiter-Glo luminescence; at 10 µM; stronger effect = higher value
# [4] = viability of HCT116 without oncogenic beta-catenin – human colon tumor cells, pilot screen (AID 823;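 active = cell viability at or below a set limit in both duplicate runs, the limit being the all-compound median minus 4 SD, cut at about 23% in these data, passing the limit was not always enough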;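 also: 0% = wells killed by 20 µM Hyamine and 100% = untreated DMSO cell wells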); conditions: HCT116 beta-catenin knockout viability, CellTiter-Glo, 60 h; at 10 µM; stronger effect = lower value
# [5] = viability of PTEN-null HCT116 cells – cell-based, HCT116 clonal line, CellTiter-Glo, pilot screen (AID 824;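 active = viability at or below 27.92% in each of two runs, the all-compound median minus 4 SD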;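 also: 0% = 20 µM Hyamine control and 100% = vehicle cell control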); conditions: HCT116 PTEN-deleted viability, 60 h, at 10 µM, stronger effect = lower value
# [6] = RAM pathway blockade in budding yeast – dse1pr::URA3 reporter, 5-FOA selection, pilot screen (AID 869;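 active = inhibition over a set limit, the all-compound mean plus 3 SD, in both replicate runs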;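 also: 0% = DMSO wells with no growth and 100% = 10 µM 1-NA-PP1 with full growth; RAM network block rescues cells from 5-FOA so hits raise OD615 growth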); conditions: S. cerevisiae dse1pr::URA3 5-FOA growth, OD615, 2 d; at 10 µM; stronger effect = higher value; strain carries analog-sensitive mutant Cbk1 kinase
# [7] = RAM signaling pathway blockade in yeast – S. cerevisiae, Pdr1DBD-CYC8 efflux-inhibited sensitized strain, primary screen (AID 1298);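 also: 0% = DMSO untreated cells without growth and 100% = 10 µM 1-NA-PP1 full growth; higher means more yeast growth rescued from 5-FOA killing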; conditions: S. cerevisiae cbk1-as DSE1-URA3 strain, 5-FOA growth OD615, 2 d; at 50 µM; stronger effect = higher value
Compound,growth inhibition [1] [%],growth inhibition [2] [%],viability increase [3] [%],viability [4],viability [5],inhibition [6] [%],RAM network inhibition [7] [%]
C=CCOc1cccc(C2c3c(oc4ccccc4c3=O)C(=O)N2c2ccccn2)c1 (configuration not stated),-8.5,-8.1,-4.17,79.7%,81.6%,2.12,9.18
COCCN1C=C(C(=O)OC)C(c2ccc(OC)c(OC)c2)C(C(=O)OC)=C1,-4.43,-9.06,-0.95,98%,100%,1.43,-0.97
O=C(CCC1CCCC1)c1c(O)c2ccccc2oc1=O,0.51,13.6,-2.11,69.4%,67.7%,0.63,-1.56
O=C(Nc1cc(=O)c2ccccc2o1)N1CCOCC1,1.73,-7.41,-2.39,103%,103%,2.6,1.4
COc1cccc(N2CCN(c3ncnc4c3cnn4-c3ccc(C)cc3C)CC2)c1,4.2,3.35,-8.59,7.71% (active),10.3% (active),1.66,8.39
C=C(C)Cn1c(NCCC)nc2c1c(=O)n(C)c(=O)n2C,-9.8,-3.75,-0.51,98%,95.2%,2.74,1.36
CC(C)C(NS(=O)(=O)c1ccc2c(c1)oc(=O)n2C)C(=O)N1CCN(c2ccccc2F)CC1 (configuration not stated),-11,-9.9,-4.04,86.9%,83.1%,1.75,4.04
COC(=O)c1ccc(NC(=O)CSc2nnc(COc3ccc4c(c3)CCCC4)o2)cc1,-2.11,-2.11,-3.92,97.8%,96.7%,3.43,4.19
Cc1cc(C)c2c(N)c(C(=O)Nc3nccs3)sc2n1,0.355,16.4,-5.52,87.8%,90.5%,2,-0.11
CCOc1cc2[nH]c(=O)n(Cc3ccc(C(=O)NCCOC)cc3)c(=O)c2cc1OCC,-16.2,-6.54,-1.54,97.8%,95.2%,0.03,6.22
CC1CCc2nn(CC(=O)NCc3ccco3)cc2C1 (configuration not stated),8.89,2.02,-3.13,92.7%,88.2%,2.08,5.3
CCc1ccc(Cn2nnc(C(=O)Nc3cccc(C)c3)c2N)cc1,-7.21,-2.92,-0.67,102%,95.9%,3.39,8.18
Cc1ccc2[nH]c(=O)c(-c3noc(C(C)C)n3)cc2c1,-11.9,-1.75,-2.88,114%,96.5%,0.48,5.62
CSc1oc(-c2ccc(F)cc2)nc1S(=O)(=O)c1ccccc1,-2.16,0.385,-1.13,97.2%,93.7%,0.585,4.67
O=C(c1ccc(=O)[nH]c1)N(Cc1ccco1)C1(C(=O)NC2CCCCC2)CCCCC1,-20,-18.9,-3.3,97.2%,92.5%,0.61,1.87
Cn1c(SCc2nc(-c3ccc(Cl)cc3)no2)nnc1-c1ccco1,-8.54,-0.675,-2.85,90.6%,85.6%,2.02,6.31
CCOC(=O)N1CCN(C(=O)c2ccc3c(=O)n(CCC4=CCCCC4)c(=S)[nH]c3c2)CC1,-6.92,3.16,-7.23,49.1%,45.5%,3.38,4.35
CCN(CCNS(=O)(=O)c1ccc2c(c1)oc(=O)n2C)c1ccccc1,-5.19,-5.92,-1.13,108%,105%,4.3,1.2

Compound,growth inhibition [1] [%],growth inhibition [2] [%],viability increase [3] [%],viability [4],viability [5],inhibition [6] [%],RAM network inhibition [7] [%]
Cc1cc(C)c2c(=O)[nH]c(SCC(=O)N3CCCCC3)nc2n1,-12.1,-6.02,-0.84,93.1%,101%,0.535,2.3
C=C(C)Cn1c(COc2ccccc2)nnc1SCC(=O)O,-9.65,-7.02,-4.09,89.7%,90.6%,0.3,0.88
Cn1c(NC(=O)CC2CCCCC2)cc(=O)n(C)c1=O,-14,-21.6,-0.04,93.3%,87%,0.43,-0.37
Cc1ccc(NC(=O)c2cnc3scc(C)n3c2=O)c(C)c1,-4.27,-12.6,-3.97,106%,96.5%,-0.14,1.14
COc1ccc(C2/C(=C(/O)c3ccc(F)cc3)C(=O)C(=O)N2CCCN(C)C)cc1 (configuration not stated),-5.9,-4.55,-2.11,104%,98.1%,0.345,2.49
Cn1c(NC(=O)C(C)(C)Oc2ccc(Cl)cc2)cc(=O)n(C)c1=O,-1.72,-8.67,-0.77,94.7%,91.3%,2.34,-2.22
COc1ccccc1CNC(=O)c1ccc(CNc2c(N3CCCC3)c(=O)c2=O)cc1,3.65,-2.78,-2.46,98.8%,94.8%,0.46,2.8
CCN(CC)c1cccc(OC2=NS(=O)(=O)c3ccccc32)c1,-1.53,0.2,-1.25,99.1%,97.8%,1.63,5.72
CCOC(=O)c1[nH]c2c(c1C)C(=O)CC(c1ccc(F)cc1)C2 (configuration not stated),-5.83,-18.5,-4.6,16.7% (active),20.4% (active),0.11,1.42
COc1cccc(NC2=CC(=O)CC(C)(C)C2)c1,4.23,0.02,-0.06,95%,99.2%,0.5,1.95
COc1ccc2cc(CCNC(=O)C3CCCC3)c(=O)[nH]c2c1,-6.89,-9.8,-0.27,109%,98.5%,1.08,0.21
O=C(Cn1cc2c(n1)CCCC2)N1CCc2ccccc21,-7.55,9.02,-2.04,66%,77.4%,2.28,-1.03
O=C(CSc1ccccn1)c1ccc(F)cc1,10.7,17.6,-0.02,100%,102%,2.88,1.72
N#CC1=C2C=CC=CN2CC1=O,-23.9,-15.7,-2.42,91.2%,93.1%,1.7,2.23
CC(=O)c1cccc(NC(=O)C2CCCC2)c1,-9.02,-23.5,-0.26,102%,95.4%,1.08,-2.18
O=C(CSc1ncn[nH]1)Nc1nnc(-c2ccccc2)s1,6.24,11.1,4.9,94.3%,93.7%,-0.75,0.61
C=CCc1cccc2cc(C(=O)N(C)C)c(=O)oc12,-7.92,-6.08,-1.06,105%,93.8%,1.53,2.04
COc1ccccc1N=C(C)C1=C(O)CSC1=O,-9.17,-5.92,-1.29,99.6%,93.3%,-0.17,6.89
